Results: ChEMBL document CHEMBL5724801, “EUbOPEN Chemogenomics Library - Multiplex” (2024)
Values joined by “and” are separate entries in the source; they are usually repeats but may differ in a detail not shown here. Equal entries are not always repeated.

Tested on: Fibroblast
Assay: Multiplex assay against human fibroblast
Type: toxicity, cell-based
Summary of the method: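 Live cells carried four stains from seeding: Hoechst33342, BioTracker Green Microtubule Cytoskeleton Dye, MitoTracker Red and Annexin V Alexa Fluor 680. They were imaged on a CQ1 microscope at 37°C and 5% CO2 after compound addition. Using CellPathfinder machine-learning gating, cells were split into Hoechst high-intensity objects or normal cells, normal cells into healthy, pyknosed or fragmented nuclei, and pyknosed cells into mitotic or apoptotic; tubulin, mitochondrial-mass and membrane-permeability phenotypes are per cents of healthy-nucleus cells.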

[1] = 12 h, 1 µM, compound concentration 1 uM
[2] = 12 h, 10 µM, compound concentration 10 uM
[3] = 24 h, 1 µM, compound concentration 1 uM
[4] = 24 h, 10 µM, compound concentration 10 uM
[5] = 48 h, 1 µM, compound concentration 1 uM
[6] = 48 h, 10 µM, compound concentration 10 uM

## CC(C)CNc1nc(N2CCN(CC3CCCOC3)CC2)ncc1C(=O)NCc1ccccc1 (stereo not given)
[1]
  Population Apoptotic (%): 34% and 80.22%
  Population Fragmented Nuclei (%): 39.83% and 19.74%
  Population Healthy Nuclei (%): 17.8% and 20.39%
  Population Hoechst High Intensity Objects (%): 0%
  Population Membrane Permeable-Phenotype (%): 9.52% and 19.35%
  Population Mitochondria Different-Phenotype (%): 9.52% and 6.45%
  Population Normal (%): 100%
  Population Pyknosed Nuclei (%): 42.37% and 59.87%
  Total Cell Count: 118 and 152
[2]
  Population Apoptotic (%): 39.68% and 87.25%
  Population Fragmented Nuclei (%): 33.58% and 21.43%
  Population Healthy Nuclei (%): 19.4% and 12.34%
  Population Hoechst High Intensity Objects (%): 0%
  Population Mitochondria Different-Phenotype (%): 57.69% and 63.16%
  Population Normal (%): 100%
  Population Pyknosed Nuclei (%): 47.01% and 66.23%
  Population Tubulin-Different-Phenotype (%): 57.69% and 94.74%
  Total Cell Count: 134 and 154
[3]
  Population Apoptotic (%): 32.61% and 81.58%
  Population Healthy Nuclei (%): 30.28% and 37.59%
  Population Hoechst High Intensity Objects (%): 0%
  Population Membrane Permeable-Phenotype (%): 9.09% and 24.53%
  Population Mitochondria Different-Phenotype (%): 24.24% and 15.09%
  Population Normal (%): 100%
  Population Pyknosed Nuclei (%): 42.2% and 53.9%
  Population Tubulin-Different-Phenotype (%): 39.39% and 67.92%
  Total Cell Count: 109 and 141
[4]
  Population Apoptotic (%): 59.65% and 72.31%
  Population Fragmented Nuclei (%): 28.46% and 10.32%
  Population Healthy Nuclei (%): 27.69% and 47.74%
  Population Hoechst High Intensity Objects (%): 0%
  Population Mitochondria Different-Phenotype (%): 58.33% and 47.3%
  Population Mitotic Cells (%): 40.35% and 27.69%
  Population Normal (%): 100%
  Population Pyknosed Nuclei (%): 43.85% and 41.94%
  Population Tubulin-Different-Phenotype (%): 66.67% and 87.84%
  Total Cell Count: 130 and 155
[5]
  Population Apoptotic (%): 33.33% and 68.42%
  Population Fragmented Nuclei (%): 15.25% and 14.4%
  Population Healthy Nuclei (%): 64.41% and 70.4%
  Population Hoechst High Intensity Objects (%): 0%
  Population Membrane Permeable-Phenotype (%): 13.16% and 19.32%
  Population Mitochondria Different-Phenotype (%): 36.84% and 19.32%
  Population Mitotic Cells (%): 66.67% and 31.58%
  Population Normal (%): 100%
  Population Pyknosed Nuclei (%): 20.34% and 15.2%
  Population Tubulin-Different-Phenotype (%): 35.53% and 67.05%
  Total Cell Count: 118 and 125
[6]
  Population Apoptotic (%): 52.78% and 75%
  Population Fragmented Nuclei (%): 19.46% and 17.61%
  Population Healthy Nuclei (%): 56.38% and 72.33%
  Population Hoechst High Intensity Objects (%): 0%
  Population Mitochondria Different-Phenotype (%): 60.71% and 47.83%
  Population Mitotic Cells (%): 47.22% and 25%
  Population Normal (%): 100%
  Population Pyknosed Nuclei (%): 24.16% and 10.06%
  Population Tubulin-Different-Phenotype (%): 70.24% and 84.35%
  Total Cell Count: 149 and 159

## CCOC(=O)c1cnn(-c2ccc(NC(=O)C(Cl)=C(Cl)Cl)cc2)c1C(F)(F)F
[1]
  Population Apoptotic (%): 8.82% and 15%
  Population Fragmented Nuclei (%): 15.65% and 11.22%
  Population Healthy Nuclei (%): 61.22% and 68.37%
  Population Hoechst High Intensity Objects (%): 0%
  Population Membrane Permeable-Phenotype (%): 5.56% and 0%
  Population Mitochondria Different-Phenotype (%): 6.67% and 10.45%
  Population Mitotic Cells (%): 91.18% and 85%
  Population Normal (%): 100%
  Population Pyknosed Nuclei (%): 23.13% and 20.41%
  Population Tubulin-Different-Phenotype (%): 8.89% and 11.94%
  Total Cell Count: 147 and 196
[2]
  Population Apoptotic (%): 23.28% and 49.64%
  Population Fragmented Nuclei (%): 10.69% and 2.33%
  Population Healthy Nuclei (%): 16.35% and 18.02%
  Population Hoechst High Intensity Objects (%): 0%
  Population Membrane Permeable-Phenotype (%): 7.69% and 12.9%
  Population Mitotic Cells (%): 76.72% and 50.36%
  Population Normal (%): 100%
  Population Pyknosed Nuclei (%): 72.96% and 79.65%
  Population Tubulin-Different-Phenotype (%): 42.31% and 54.84%
  Total Cell Count: 159 and 172
[3]
  Population Apoptotic (%): 32.35% and 26.32%
  Population Fragmented Nuclei (%): 13.42% and 8.93%
  Population Healthy Nuclei (%): 63.76% and 82.59%
  Population Hoechst High Intensity Objects (%): 0%
  Population Membrane Permeable-Phenotype (%): 1.05% and 1.08%
  Population Mitochondria Different-Phenotype (%): 5.26% and 3.78%
  Population Mitotic Cells (%): 67.65% and 73.68%
  Population Normal (%): 100%
  Population Pyknosed Nuclei (%): 22.82% and 8.48%
  Population Tubulin-Different-Phenotype (%): 12.63% and 12.43%
  Total Cell Count: 149 and 224
[4]
  Population Apoptotic (%): 37.76% and 80.65%
  Population Fragmented Nuclei (%): 17.09% and 8.6%
  Population Healthy Nuclei (%): 20.89% and 24.73%
  Population Hoechst High Intensity Objects (%): 0%
  Population Membrane Permeable-Phenotype (%): 15.15% and 43.48%
  Population Mitochondria Different-Phenotype (%): 0% and 19.57%
  Population Normal (%): 100%
  Population Pyknosed Nuclei (%): 62.03% and 66.67%
  Population Tubulin-Different-Phenotype (%): 39.39% and 84.78%
  Total Cell Count: 158 and 186
[5]
  Population Apoptotic (%): 35.29% and 26.67%
  Population Fragmented Nuclei (%): 12.65% and 7.11%
  Population Healthy Nuclei (%): 77.11% and 86.22%
  Population Hoechst High Intensity Objects (%): 0%
  Population Membrane Permeable-Phenotype (%): 0.78% and 1.55%
  Population Mitotic Cells (%): 64.71% and 73.33%
  Population Normal (%): 100%
  Population Pyknosed Nuclei (%): 10.24% and 6.67%
  Population Tubulin-Different-Phenotype (%): 4.69% and 11.86%
  Total Cell Count: 166 and 225
[6]
  Population Apoptotic (%): 35.48% and 83.87%
  Population Fragmented Nuclei (%): 22.75% and 43.62%
  Population Healthy Nuclei (%): 58.68% and 39.89%
  Population Hoechst High Intensity Objects (%): 0%
  Population Membrane Permeable-Phenotype (%): 14.29% and 37.33%
  Population Mitochondria Different-Phenotype (%): 15.31% and 25.33%
  Population Normal (%): 100%
  Population Pyknosed Nuclei (%): 18.56% and 16.49%
  Population Tubulin-Different-Phenotype (%): 40.82% and 89.33%
  Total Cell Count: 167 and 188
